Measurements gathered from unrelated publications.
Compare with care: the assays were run in different laboratories.
Technique: competition with immobilised ligand
RPS6KA3 N-terminal kinase domain: Ribosomal protein S6 kinase alpha-3, N-terminal kinase domain (RPS6KA3, Homo sapiens, UniProt P51812)
RPS6KA3 C-terminal kinase domain: Ribosomal protein S6 kinase alpha-3, C-terminal kinase domain (RPS6KA3, Homo sapiens, UniProt P51812)

Cc1c(NC(=O)c2cc(C(N)=O)nc3cc(F)ccc23)c(C(F)(F)F)nn1Cc1ccc(C(C)(C)C)cc1  remaining binding (RPS6KA3 N-terminal kinase domain; cell-free assay; 1 µM): 100%
C[C@@H]1CCN(c2nccc(-c3cnn4ncccc34)n2)C1  remaining binding (RPS6KA3 C-terminal kinase domain; binding; 1 µM): 98%
CCOCCn1cc(C(=O)Nc2ccc(-n3nc(-c4cccnc4)cc3C(F)(F)F)cn2)ccc1=O  remaining binding (RPS6KA3 C-terminal kinase domain; cell-free assay; 1 µM): 87%
Cc1cnn2ncc(-c3ccnc(N(C)C)n3)c2c1  remaining binding (RPS6KA3 C-terminal kinase domain; binding; 1 µM): 100%
Cc1cnc(Nc2ccc(C(=O)N3CCC(N4CCCC4)CC3)cc2)nc1-c1cc2ccccc2s1  remaining binding (RPS6KA3 C-terminal kinase domain; binding; 1 µM): 80%
O=C(Nc1c[nH]nc1C(=O)NC1CCNCC1)c1cc(F)cc(F)c1  remaining binding (RPS6KA3 C-terminal kinase domain; binding; 1 µM): 100%
O=C(NCCCN1CCOCC1)c1ccc(Nc2ncc(Cl)c(-c3ccc(Cl)s3)n2)cc1  remaining binding (RPS6KA3 C-terminal kinase domain; binding; 1 µM): 100%
N[C@H]1CCN(c2nccc(-c3cnn4ncccc34)n2)C1  remaining binding (RPS6KA3 C-terminal kinase domain; binding; 1 µM): 40%
CCN1CCN(Cc2ccc(C(=O)Nc3ccc(C)c(Oc4ccc5c(c4)CC(=O)N5)c3)cc2C(F)(F)F)CC1  remaining binding (RPS6KA3 N-terminal kinase domain; binding; 1 µM): 100%
CN(c1ccnc(CNc2nc(Nc3ccc4c(c3)CC(=O)N4)ncc2C(F)(F)F)n1)S(C)(=O)=O  remaining binding (RPS6KA3 N-terminal kinase domain; cell-free assay; 1 µM): 25%
O=C(c1ccc(Nc2ncc(Cl)c(-c3cc4ccccc4s3)n2)cc1)N1CCC(N2CCCC2)CC1  remaining binding (RPS6KA3 C-terminal kinase domain; binding; 1 µM): 77%
c1cnn2ncc(-c3ccnc(N4CCC45COC5)n3)c2c1  remaining binding (RPS6KA3 C-terminal kinase domain; binding; 1 µM): 100%
CNC(=O)[C@@H]1CC[C@@H](n2c(-c3ccc4cnccc4c3)nc3ccc(C(=O)NCc4cccc(C(N)=O)c4)cc32)C1  remaining binding (RPS6KA3 N-terminal kinase domain; binding; 1 µM): 87%
C[C@H](NC(=O)c1cnc2n1[C@](C)(Cc1ccc(C#N)cc1)C(=O)N2c1cc(Cl)c(F)c(Cl)c1)C(=O)NC1(c2ccccn2)CC1  remaining binding (RPS6KA3 C-terminal kinase domain; cell-free assay; 1 µM): 100%
F[C@@H]1CCN(c2nccc(-c3cnn4ncccc34)n2)C1  remaining binding (RPS6KA3 C-terminal kinase domain; binding; 1 µM): 100%
CNCc1ccccc1-c1csc([C@H](C)Nc2nc(C)nc3cc(OC)c(OC)cc23)c1  remaining binding (RPS6KA3 C-terminal kinase domain; cell-free assay; 1 µM): 78%
CN(C)c1nccc(-c2cnn3ncccc23)n1  remaining binding (RPS6KA3 C-terminal kinase domain; binding; 1 µM): 99%
COc1ncc2cc3ccccc3nc2c1C#N  remaining binding (RPS6KA3 C-terminal kinase domain; cell-free assay; 5 µM): 96%
